For data set [1], the system named is Plasmodium falciparum. Kind of data set: Antiplasmodial activity against chloroquine-sensitive Plasmodium falciparum 3D7 asynchronous cultures infected in human erythrocytes measured after 72 hrs by SYBR Green1 dye based fluorescence assay. The class given is functional, organism-based. As to conditions: 3D7, 72 h. The gist of the method:
(§1)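 Parasites kept in human erythrocytes at 5% hematocrit in RPMI-1640 (HEPES) with 0.5% AlbuMaxII, 0.2% glucose, 0.2% bicarbonate, 15 µM hypoxanthine, 37 °C, CO₂. Two-fold serial dilutions spanning 5 µM to 78 nM were applied to asynchronous cultures at 0.8-1% parasitaemia, 1% haematocrit, for 72 h. SYBR Green I lysis buffer was added for 2 h, with fluorescence read at Ex 485/Em 535 nm. IC50 was derived from DNA signal against drug-free controls.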

Data set [2] can be described thus: Resistance index, ratio of IC50 for chloroquine-resistant Plasmodium falciparum K1 asynchronous cultures infected in human erythrocytes to IC50 for chloroquine-sensitive Plasmodium falciparum 3D7 asynchronous cultures infected in human erythrocytes. The class given is functional.
The nature of data set [3]: Selectivity index, ratio of CC50 for African green monkey Vero cells to IC50 for chloroquine-resistant Plasmodium falciparum K1 asynchronous cultures infected in human erythrocytes. It counts as toxicity, cell-based. The settings on record: read-out: Ratio CC50/IC50.
Data set [4] in a line: Cytotoxicity against African green monkey Vero cells after 3 days by resazurin dye based fluorescence assay. The class given is cell-based. The settings on record: chlorocebus sabaeus. The gist of the method: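 VERO kidney cells kept in MEM with 15% FBS, 5% CO₂, 37 °C. Cells exposed to serial compound dilutions for three days. Then 10% resazurin added as viability marker. Fluorescence read at Ex 530 ± 25 nm / Em 590 ± 25 nm. Median cytotoxic concentration (CC₅₀) calculated from readings.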
For orientation: Resazurin is reduced to fluorescent resorufin, in cell work by metabolically active cells.

The nature of data set [5]: Selectivity index, ratio of CC50 for African green monkey Vero cells to IC50 for chloroquine-sensitive Plasmodium falciparum 3D7 asynchronous cultures infected in human erythrocytes. The settings on record: read-out: Ratio CC50/IC50. The class given is toxicity, cell-based.
For data set [6], the system named is Plasmodium falciparum. The data set can be described thus: Antiplasmodial activity against chloroquine-resistant Plasmodium falciparum K1 asynchronous cultures infected in human erythrocytes measured after 72 hrs by SYBR Green1 dye based fluorescence assay. It counts as functional, organism-based. The settings on record: K1, 72 h. The gist of the method: as §1

The test system of data set [7] is Plasmodium falciparum. The data set can be described thus: Growth inhibition of Plasmodium falciparum ITG2 infected in human erythrocytes assessed as reduction in [3H]-isoleucine incorporation pretreated for 24 hrs followed by [3H]-isoleucine addition and measured after 18 hrs by liquid scintillation counting method. It counts as functional, organism-based.
Data set [8] deals with Plasmodium falciparum. Kind of data set: Growth inhibition of Plasmodium falciparum D6 infected in human erythrocytes assessed as reduction in [3H]-isoleucine incorporation pretreated for 24 hrs followed by [3H]-isoleucine addition and measured after 18 hrs by liquid scintillation counting method. It counts as functional, organism-based.

As usually defined, the IC50 is the concentration needed to halve the response being measured. What is called CC50 is the concentration that lowers cell viability or growth by half. Consider `CCOC(=O)C[C@@H]([C@H]1O[C@@H]2OC(C)(C)O[C@@H]2[C@H]1OCc1ccccc1)n1cnc2c(NCc3ccccc3)ncnc21`, for which the values for the IC50 with Plasmodium falciparum [1] and in the data set on Plasmodium falciparum [6] were 1.61 µM and 1.14 µM, respectively. In addition, the “Ratio IC50” value in data set [2] is recorded as 0.7. In addition, the selectivity ratio came out at 50.4 in data set [3] and 35.7 in data set [5]. Half-maximal cytotoxicity in data set [4] (CC50 at 72 h) was put at 57.5 µM.
As for `CC1(C)O[C@H]2O[C@H]([C@H](CCO)n3cnc4c(N)ncnc43)[C@H](OCc3ccccc3)[C@H]2O1`, the figures for the IC50 in the data set with Plasmodium falciparum [1] and with Plasmodium falciparum [6] were 4.31 µM and 4.99 µM, respectively. In data set [2], the “Ratio IC50” value was 1.15. Further, the selectivity ratio in data set [3] was 19.5; in data set [5] it was 22.5. The same molecule came in with a CC50 at 72 h in data set [4] of 97.1 µM.
On to `CC1(C)O[C@H]2O[C@H]([C@H](CCO)n3cnc4c(N)ncnc43)[C@H](Oc3ccccc3[N+](=O)[O-])[C@H]2O1`, for which the IC50 in the data set on Plasmodium falciparum [1] came out at 3.62 µM; in the data set with Plasmodium falciparum [6], 4.7 µM. The “Ratio IC50” value in data set [2] was 1.11. In addition, the selectivity ratio was found to be 33.3 in data set [3] and 37.1 in data set [5]. In addition, in data set [4], the midpoint of cytotoxicity, the CC50 at 72 h, lay at 148 µM.
For the molecule `CCCCCCCCCCCCNc1ncnc2c1ncn2[C@@H](CC(=O)OCC)[C@H]1O[C@@H]2OC(C)(C)O[C@@H]2[C@H]1OCc1ccccc1`, the IC50 turned out to be 0.88 µM in the data set with Plasmodium falciparum [1] and 1.13 µM in the data set on Plasmodium falciparum [6]. In addition, the “Ratio IC50” value in data set [2] was determined as 1.28. In addition, the selectivity ratio in data set [3] was found to be 72.1; in data set [5] it was 92.6. The CC50 at 72 h in data set [4] was determined as 81.5 µM.
For the molecule `CC(O)c1ccc(-n2cnc3c(N)ncnc32)cc1` (stereo not given), the IC50 with Plasmodium falciparum [1] is greater than 5 µM.
`CCCCCCCCCCCCNc1ncnc2c1ncn2[C@H](CC(=O)OCC)[C@H]1O[C@@H]2OC(C)(C)O[C@@H]2[C@H]1OCc1ccccc1`: the IC50 was found to be 1.01 µM in the data set with Plasmodium falciparum [1] and 2.57 µM in the data set with Plasmodium falciparum [6]. For the same molecule, in data set [2], the “Ratio IC50” value came to 2.54. The selectivity ratio in data set [3] turned out to be 17.5; in data set [5] it was 44.5. In data set [4], the CC50 at 72 h worked out at 45 µM.
With `COC(=O)C[C@H]([C@H]1O[C@@H]2OC(C)(C)O[C@@H]2[C@H]1OCc1ccccc1)n1cnc2c(N)ncnc21`, the IC50 came to 4.12 µM in the data set on Plasmodium falciparum [1] and 4.09 µM in the data set with Plasmodium falciparum [6]. For the same molecule, in data set [2], the “Ratio IC50” value is 0.99. In addition, the figures for the selectivity ratio in data set [3] and in data set [5] were 21.1 and 20.9, respectively. The same molecule registered a CC50 at 72 h in data set [4] of 86.3 µM.
Consider `COC(=O)C[C@@H]([C@H]1O[C@@H]2OC(C)(C)O[C@@H]2[C@H]1OCc1ccccc1)n1cnc2c(N)ncnc21`, for which the IC50 in the data set with Plasmodium falciparum [1] was determined as 4.44 µM; in the data set on Plasmodium falciparum [6] it was 4.79 µM. The “Ratio IC50” value in data set [2] was determined as 1.07. Also, the values for the selectivity ratio in data set [3] and in data set [5] were 14.3 and 15.4, respectively. Also, in data set [4], half-maximal cytotoxicity (CC50 at 72 h) was put at 68.4 µM.
Turning to `CC1(C)O[C@H]2O[C@H]([C@@H](CCO)n3cnc4c(NCc5ccccc5)ncnc43)[C@H](OCc3ccccc3)[C@H]2O1`, the results for the IC50 in the data set with Plasmodium falciparum [1] and in the data set on Plasmodium falciparum [6] were 4.11 µM and 4.99 µM, respectively. Besides, the “Ratio IC50” value in data set [2] amounted to 1.21. In addition, the values for the selectivity ratio in data set [3] and in data set [5] were 15 and 18.2, respectively. The molecule also gave a CC50 at 72 h in data set [4] of 74.9 µM.
Turning to `CC1(C)O[C@H]2O[C@H]([C@@H](CCO)n3cnc4c(N)ncnc43)[C@H](Oc3ccccc3[N+](=O)[O-])[C@H]2O1`, the IC50 turned out to be 3.13 µM in the data set with Plasmodium falciparum [1] and 2.37 µM in the data set with Plasmodium falciparum [6]. In data set [2], the “Ratio IC50” value amounted to 0.9. The results for the selectivity ratio in data set [3] and in data set [5] were 12.7 and 11.5, respectively. For the same molecule, the CC50 at 72 h in data set [4] is 51.8 µM.
As to `CC1(C)O[C@H]2O[C@H]([C@H](CCO)n3cnc4c(N)ncnc43)[C@@H](OCc3ccccc3)[C@H]2O1`, the figures for the IC50 with Plasmodium falciparum [1] and in the data set on Plasmodium falciparum [6] were 4.52 µM and 4.09 µM, respectively. The “Ratio IC50” value in data set [2] came out at 1.29. In addition, the results for the selectivity ratio in data set [3] and in data set [5] were 31.5 and 40.9, respectively. The same molecule gave a CC50 at 72 h in data set [4] of 148 µM.
On to `CC1(C)O[C@H]2O[C@H]([C@H](CC(=O)O)n3cnc4c(N)ncnc43)[C@H](Oc3ccccc3N)[C@H]2O1`, for which the IC50 amounted to 4.82 µM with Plasmodium falciparum [1] and 3.72 µM with Plasmodium falciparum [6]. The selectivity ratio in data set [3] was found to be 18; in data set [5], 13.9. Also, the CC50 at 72 h in data set [4] was 67.1 µM.
With `CCOC(=O)C[C@H]([C@H]1O[C@@H]2OC(C)(C)O[C@@H]2[C@H]1OCc1ccccc1)n1cnc2c(NCc3ccccc3)ncnc21`, the IC50 in the data set on Plasmodium falciparum [1] is 3.6 µM; with Plasmodium falciparum [6], 2.27 µM. The “Ratio IC50” value in data set [2] is 0.63. Also, the selectivity ratio in data set [3] came out at 23.5; in data set [5], 14.8. This molecule also had a CC50 at 72 h in data set [4] of 53.3 µM.
Regarding `CN(C/C=C/CN)C[C@H]1O[C@@H](n2cnc3c(N)ncnc32)[C@H](O)[C@@H]1O`, the IC50 in the data set on Plasmodium falciparum [7] and with Plasmodium falciparum [8] was 2000 to 3000 nM each time.
For `CCOC(=O)C[C@@H]([C@H]1O[C@@H]2OC(C)(C)O[C@@H]2[C@H]1Oc1ccccc1N)n1cnc2c(N)ncnc21`, the IC50 in the data set on Plasmodium falciparum [1] was 4.47 µM; in the data set on Plasmodium falciparum [6], greater than 5 µM. Further, the “Ratio IC50” value in data set [2] was greater than 1.11. Also, the values for the selectivity ratio in data set [3] and in data set [5] were less than 17.9 and 20.1, respectively. This molecule yielded a CC50 at 72 h in data set [4] of 89.7 µM.
`CCOC(=O)CCn1cnc2c(N)ncnc21`: the IC50 in the data set on Plasmodium falciparum [1] is greater than 5 µM.
Regarding `CCOC(=O)C[C@H]([C@H]1O[C@@H]2OC(C)(C)O[C@@H]2[C@H]1Oc1ccccc1[N+](=O)[O-])n1cnc2c(N)ncnc21`, the IC50 in the data set with Plasmodium falciparum [1] is 4.24 µM; in the data set with Plasmodium falciparum [6], 4.25 µM. In addition, in data set [2], the “Ratio IC50” value is 1. The selectivity ratio in data set [3] was determined as 28; in data set [5] it was 28.1. This molecule also yielded a CC50 at 72 h in data set [4] of 119 µM.
Regarding `CCOC(=O)C[C@@H]([C@H]1O[C@@H]2OC(C)(C)O[C@@H]2[C@H]1Oc1ccccc1[N+](=O)[O-])n1cnc2c(N)ncnc21`, the IC50 in the data set with Plasmodium falciparum [1] was 3.56 µM; with Plasmodium falciparum [6] it was 4.93 µM. Also, the “Ratio IC50” value in data set [2] was determined as 1.38. For the same molecule, the figures for the selectivity ratio in data set [3] and in data set [5] were 19.5 and 27.1, respectively. Moreover, the midpoint of cytotoxicity in data set [4], the CC50 at 72 h, lay at 96.3 µM.
`CC(=O)c1ccc(-n2cnc3c(N)ncnc32)cc1` had an IC50 with Plasmodium falciparum [1] greater than 5 µM.
Turning to `CC1(C)O[C@H]2O[C@H]([C@H](CCO)n3cnc4c(NCc5ccccc5)ncnc43)[C@H](OCc3ccccc3)[C@H]2O1`, the IC50 with Plasmodium falciparum [1] came to 3.99 µM; with Plasmodium falciparum [6], 4.44 µM. The “Ratio IC50” value in data set [2] is 0.75. Besides, the selectivity ratio stood at 25.8 in data set [3] and 19.6 in data set [5]. In data set [4], the CC50 at 72 h amounted to 61.2 µM.

The record behind these values is ChEMBL document CHEMBL4257512, “Synthesis and antiplasmodial activity of purine-based C-nucleoside analogues” (Medchemcomm, 2018).
